Laboratory results reported in ChEMBL document CHEMBL1287651, “Synthesis and in vitro antibacterial activity of fluoroquinolone derivatives containing 3-(N'-alkoxycarbamimidoyl)-4-(alkoxyimino) pyrrolidines” (2010).

Key:
Type in all cases: functional
[1] = system: Staphylococcus epidermidis; assay: Antibacterial activity against methicillin-sensitive Staphylococcus epidermidis 09-6 after 18 to 24 hrs by twofold serial dilution method
In short: (§1)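 Standard twofold serial agar dilution method on agar media for MIC determination. Screened against representative Gram-positive and Gram-negative strains. Levofloxacin and GMFX served as control drugs.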

[2] = system: Staphylococcus epidermidis; assay: Antibacterial activity against methicillin-resistant Staphylococcus epidermidis 09-2 after 18 to 24 hrs by twofold serial dilution method; in short: as §1
[3] = system: Staphylococcus epidermidis; assay: Antibacterial activity against methicillin-resistant Staphylococcus epidermidis 09-3 after 18 to 24 hrs by twofold serial dilution method; in short: as §1
Klebsiella pneumoniae [4] = assay: Antibacterial activity against Klebsiella pneumoniae 09-21 after 18 to 24 hrs by twofold serial dilution method
In short: (§2)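 MIC determined by the standard twofold serial dilution method on agar media, screening against Gram-positive and Gram-negative strains. Levofloxacin and gemifloxacin were run alongside as reference drugs.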

Klebsiella pneumoniae [5] = assay: Antibacterial activity against Klebsiella pneumoniae 09-22 after 18 to 24 hrs by twofold serial dilution method; in short: as §2
Enterococcus faecalis [6] = assay: Antibacterial activity against Enterococcus faecalis 08-12 after 18 to 24 hrs by twofold serial dilution method; in short: as §2
Escherichia coli [7] = assay: Antibacterial activity against Escherichia coli ATCC 25922 after 18 to 24 hrs by twofold serial dilution method; in short: as §2
Klebsiella pneumoniae [8] = assay: Antibacterial activity against Klebsiella pneumoniae 09-23 after 18 to 24 hrs by twofold serial dilution method; in short: as §2
Streptococcus pneumoniae [9] = assay: Antibacterial activity against Streptococcus pneumoniae 08-4 after 18 to 24 hrs by twofold serial dilution method; in short: as §2
Escherichia coli [10] = assay: Antibacterial activity against Escherichia coli 08-22 after 18 to 24 hrs by twofold serial dilution method; in short: as §2
Escherichia coli [11] = assay: Antibacterial activity against Escherichia coli 08-21 after 18 to 24 hrs by twofold serial dilution method; in short: as §2
Pseudomonas aeruginosa [12] = assay: Antibacterial activity against Pseudomonas aeruginosa 09-33 after 18 to 24 hrs by twofold serial dilution method; in short: as §2
Streptococcus pneumoniae [13] = assay: Antibacterial activity against Streptococcus pneumoniae 08-2 after 18 to 24 hrs by twofold serial dilution method; in short: as §2
Enterococcus faecium [14] = assay: Antibacterial activity against Enterococcus faecium 08-2 after 18 to 24 hrs by twofold serial dilution method; in short: as §2
Pseudomonas aeruginosa [15] = assay: Antibacterial activity against Pseudomonas aeruginosa ATCC 27853 after 18 to 24 hrs by twofold serial dilution method; in short: as §2
Enterococcus faecium [16] = assay: Antibacterial activity against Enterococcus faecium 08-7 after 18 to 24 hrs by twofold serial dilution method; in short: as §2
Staphylococcus aureus [17] = assay: Antibacterial activity against methicillin-resistant Staphylococcus aureus 08-1 after 18 to 24 hrs by twofold serial dilution method; in short: as §1
[18] = system: Staphylococcus epidermidis; assay: Antibacterial activity against methicillin-resistant Staphylococcus epidermidis 09-4 after 18 to 24 hrs by twofold serial dilution method; in short: as §1
Staphylococcus aureus [19] = assay: Antibacterial activity against methicillin-sensitive Staphylococcus aureus 08-2 after 18 to 24 hrs by twofold serial dilution method; in short: as §1
Enterococcus faecalis [20] = assay: Antibacterial activity against Enterococcus faecalis 08-10 after 18 to 24 hrs by twofold serial dilution method; in short: as §2
Pseudomonas aeruginosa [21] = assay: Antibacterial activity against Pseudomonas aeruginosa 09-35 after 18 to 24 hrs by twofold serial dilution method; in short: as §2
Pseudomonas aeruginosa [22] = assay: Antibacterial activity against Pseudomonas aeruginosa 09-32 after 18 to 24 hrs by twofold serial dilution method; in short: as §2
Staphylococcus aureus [23] = assay: Antibacterial activity against Staphylococcus aureus ATCC […] after 18 to 24 hrs by twofold serial dilution method; in short: as §2
Pseudomonas aeruginosa [24] = assay: Antibacterial activity against Pseudomonas aeruginosa 09-34 after 18 to 24 hrs by twofold serial dilution method; in short: as §2
[25] = system: Staphylococcus epidermidis; assay: Antibacterial activity against methicillin-sensitive Staphylococcus epidermidis 09-3 after 18 to 24 hrs by twofold serial dilution method; in short: as §1

Measured: MIC

CCO/N=C1\CN(c2c(F)cc3c(=O)c(C(=O)O)cn(C4CC4)c3c2OC(F)F)CC1/C(N)=N\OCC (stereo not given)
64 µg/mL: [2] | [3] | Klebsiella pneumoniae [5] | Enterococcus faecalis [6] | Staphylococcus aureus [19]
128 µg/mL: Escherichia coli [7] | Pseudomonas aeruginosa [15]
1 µg/mL: Staphylococcus aureus [23]
2 µg/mL: Staphylococcus aureus [17]
> 128 µg/mL: all other assays above

CO/N=C1\CN(c2c(F)cc3c(=O)c(C(=O)O)cn(C4CC4)c3c2F)CC1/C(N)=N\OC (stereo not given)
64 µg/mL: Enterococcus faecium [16]
4 µg/mL: Streptococcus pneumoniae [9] | Pseudomonas aeruginosa [15]
0.25 µg/mL: [1] | [3] | Klebsiella pneumoniae [5] | Staphylococcus aureus [17] | [18] | Staphylococcus aureus [19]
16 µg/mL: Streptococcus pneumoniae [13]
0.125 µg/mL: [2] | Staphylococcus aureus [23] | [25]
8 µg/mL: Pseudomonas aeruginosa [21] | Pseudomonas aeruginosa [22]
128 µg/mL: Escherichia coli [7]
> 128 µg/mL: all other assays above

CCO/N=C1\CN(c2nc3c(cc2F)c(=O)c(C(=O)O)cn3C2CC2)CC1/C(N)=N\OCC (stereo not given)
32 µg/mL: [18]
128 µg/mL: Klebsiella pneumoniae [5] | Escherichia coli [7] | Pseudomonas aeruginosa [15]
2 µg/mL: Staphylococcus aureus [23]
8 µg/mL: [2] | [3] | Staphylococcus aureus [19]
> 128 µg/mL: all other assays above
